Screening data (PubChem BioAssay)
UBC13 inh = inhibitors of human UBC13 polyubiquitin chain formation | 0.47% of 330,000 active | P61088 | inhibition, % at 20 µM | TR-FRET | AID 485273; in the data active means inhibition above about 45%, passing the limit was not always enough; inconclusive means no clear call, values can overlap the other calls
Target sequence (P61088 whole entry, looked up): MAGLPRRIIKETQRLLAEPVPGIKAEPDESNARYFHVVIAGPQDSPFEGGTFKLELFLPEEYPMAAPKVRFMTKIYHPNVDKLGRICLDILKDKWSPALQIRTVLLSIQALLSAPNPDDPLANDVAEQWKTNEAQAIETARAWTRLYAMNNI
ALR H2O2 inh = human ALR oxidase inhibition via reduced H2O2; P55789; purified ALR, DTT oxidation, H2O2 HRP-luminol luminescence; inhibition, % (no concentration beside the values); 3.8% of 290,000 active; AID 485317;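 active means mean replicate inhibition above about 79%, with every replicate also reaching it, limit read from the data; inconclusive means only one of the two criteria met; inactive means mean below limit and not every replicate reaching it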
Target sequence (P55789 whole entry, looked up): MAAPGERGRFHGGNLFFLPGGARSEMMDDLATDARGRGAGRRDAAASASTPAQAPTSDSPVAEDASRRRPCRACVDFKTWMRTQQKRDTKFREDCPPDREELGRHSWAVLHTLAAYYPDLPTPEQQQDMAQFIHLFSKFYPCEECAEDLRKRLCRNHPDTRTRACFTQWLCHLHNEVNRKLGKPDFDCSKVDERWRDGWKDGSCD
PREPL inhibitor = human PREPL enzyme inhibition; inhibition, % at 5.96 µM; 0.68% of 320,000 active; AID 2751; Q4J6C6; recombinant PREPL, fluorescence polarization activity-based probe; in the data active means inhibition above about 43%;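 further: 0% = enzyme with DMSO and 100% = wells lacking enzyme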
RBBP9 inh = blocks human serine hydrolase RBBP9; O75884; recombinant RBBP9, FP-Rh probe fluorescence polarization; inhibition, % at 7.94 µM; 0.2% of 220,000 active;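 active means inhibition above the campaign mean of all tested compounds plus 3 SD, cut at about 14% in these data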;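 further: plate controls were DMSO wells with RBBP9 for no effect and wells lacking RBBP9 protein for full effect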
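Measured by – fluorescence polarization · Test system – RBBP9 protein · Input – 2.5 µM RBBP9 dispensing solution, before mixing · Measure – percent inhibition from mP, scaled between DMSO and no-protein wells · Benchmarks – DMSO-treated enzyme wells and wells lacking RBBP9 · Times – preincubation 30 min plus labeling 45 min at 25 °C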
Rin1 Abl inh = human Rin1-Abl interaction inhibition; 0.4% of 360,000 active; TR-FRET Rin1/Abl binding, biochemical; inhibition, % at 7.35 µM; P00519+Q13671; in the data active means inhibition above about 5%, passing the limit was not always enough
UBC9 SUMO inh = inhibitors of human SUMOylation (UBC9) | AID 2006 | inhibition, % at 35 µM | 0.36% of 290,000 active | HTRF SUMOylation assay, SAE1/SAE2 + UBC9, in vitro | P63279; in the data active means inhibition above about 50%, passing the limit was not always enough; inconclusive means no clear call, values can overlap the other calls
Target sequence (P63279 whole entry, looked up): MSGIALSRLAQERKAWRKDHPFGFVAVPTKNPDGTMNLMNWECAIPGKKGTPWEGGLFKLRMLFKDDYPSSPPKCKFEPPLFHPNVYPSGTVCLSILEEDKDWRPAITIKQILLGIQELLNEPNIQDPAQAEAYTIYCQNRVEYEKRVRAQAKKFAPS
An asterisk follows results filed as active; i = inactive; ? = inconclusive; · = not tested or not shown. Compounds with a hit are over-represented: about 4.3% of the library has one in this group of screens.

SMILES	UBC13 inh	ALR H2O2 inh	PREPL inhibitor	RBBP9 inh	Rin1 Abl inh	UBC9 SUMO inh
CCn1c2ccccc2c2cc(NC(=O)CSc3nccc(=O)[nH]3)ccc21	-17.6	98.4*	20.6	7.5	0.5	-4.5
Cc1ccc(O)c(NC(=O)C2CCCN2C(=O)OCc2ccccc2)c1 (centres undefined)	5.1	87.1*	-6.1	·	1.0	-11.3
CC1CC1C(=O)N(C)CC(=O)Nc1cccc(F)c1 (centres undefined)	2.5	·	-6.3	·	0.4	·
CN1CCN(c2ccc(NC(=S)NC(=O)/C=C/c3ccco3)cc2)CC1	-13.0	81.0*	17.8	·	-1.5	8.0
COc1cccc(-c2nc(CS(=O)(=O)CC(=O)NCCCOC(C)C)c(C)o2)c1	2.4	93.9*	5.2	-2.1	-0.5	-16.0
O=C(NCCCn1ccnc1)c1cc(-c2cccc(O)c2)on1	17.3	3.3	1.4	0.0	-1.9	25.9
Cc1csc(NC(=O)CSc2[nH]c(=O)ncc2C)n1	-0.9	99.1*	-6.8	·	2.1	·
O=C(CCCn1c(=O)[nH]c2ccccc2c1=O)NCCSCc1ccccc1	9.5	-2.7	-11.0	-7.8	-1.4	3.1
CC(NC(C)c1ccccc1Cl)C(=O)Nc1cccc(S(=O)(=O)N2CCCCC2)c1 (centres undefined)	14.8	-13.5	13.8	·	0.6	·
CCCCc1c(O)nc(SCC(=O)c2ccccc2)n(-c2ccccc2C)c1=O	-3.9	97.3*	12.5	-0.1	1.3	10.9
CCc1ccc(-c2nc(CS(=O)CC(=O)NCc3ccc4c(c3)OCO4)c(C)o2)cc1 (centres undefined)	2.8	99.4*	0.2	·	0.9	-2.6
Cc1ccc(CN2CCC(n3nccc3NC(=O)CCOc3ccccc3)CC2)cc1C	4.9	-43.0	9.2	·	3.6	·
CC(=O)c1[nH]c(C)c(C(=O)N2CCCC(Nc3cccc(F)c3)C2)c1C (centres undefined)	5.3	75.3*	6.3	·	-2.1	7.8
CCOC(=O)c1nnc(-c2ccccc2)nc1Sc1ccccc1Cl	-17.4	97.3*	-2.0	-6.3	-2.7	0.3
CCN1CCCc2cc(CN(CCN3CCOCC3)C(=S)Nc3ccccc3OC)ccc21	6.2	98.7*	21.2	6.5	2.4	-8.0
COCCNc1nc(NCCCN2CCCC2=O)c2sccc2n1	·	·	·	·	-0.9	·
CCCCCN1C=CC=C/C1=C\C=C(C#N)C#N	-48.0	99.0*	14.4	1.0	-13.9	8.0
O=C(Nc1nc2ccc(SC(F)F)cc2s1)c1ccc(NS(=O)(=O)c2ccc(F)c(F)c2)cc1	14.6	98.6*	3.1	-31.7	-1.6	23.2
CC(C)C[C@H]1CNC(=O)C(=O)N1C[C@H]1CCCN1C[C@H](CC(C)C)N1C[C@H](Cc2ccccc2)N(CCc2ccccc2)C(=O)C1=O	·	·	·	·	2.2	·
CC(C(=O)Nc1ccccc1-c1ccccc1)N(C)Cc1nc2ccccc2c(=O)[nH]1 (centres undefined)	2.2	-4.4	-8.9	-5.7	1.0	-8.1
CN1C(C)(C)CC(=NO)CC1(C)C	·	·	·	·	1.7	·
Cc1cc(C)cc(NC(=S)Nc2ccccn2)c1	0.8	97.2*	-0.5	-5.6	-0.4	10.9
Cc1cc(NC(=O)CSc2nnc(-c3ccccc3F)n2N)no1	1.3	-9.8	-0.8	·	-0.3	·
COc1ccc(CCC(=O)OCC(=O)Nc2ccccc2OC(F)F)cc1OC	1.2	1.0	8.3	-5.2	2.1	-26.1
CC(C)(C)c1ccc(S(=O)(=O)/N=C2\C=C(NS(=O)(=O)c3ccccc3)C(=O)c3ccccc32)cc1	-81.2	31.5	6.9	·	3.5	33.4
SMILES	UBC13 inh	ALR H2O2 inh	PREPL inhibitor	RBBP9 inh	Rin1 Abl inh	UBC9 SUMO inh
CCOC(=O)CC(NS(=O)(=O)c1ccc2[nH]c(=O)sc2c1)c1ccc(C)cc1 (centres undefined)	1.8	1.9	-10.6	·	1.4	15.8
CN1CCN(c2c(/C=N/O)c3ccccc3n2C)CC1	0.7	92.5*	-5.1	·	-1.5	15.4
CCN(CC)c1ccc(NC(=O)COC(=O)c2cccs2)cc1	4.0	97.9*	3.3	-7.0	-0.9	-10.6
Cc1cccc2sc(NC(=O)c3ccc(Cl)s3)nc12	15.2	96.7*	-0.5	-5.0	-3.0	12.9
Cc1ccc(N2CCN(S(=O)(=O)c3ccc4c(c3)NC(=O)C(C)C(=O)N4)CC2C)cc1 (centres undefined)	4.2	97.4*	-9.8	·	1.6	11.0
COc1cc(/C=C2/C(=O)ON=C2C)cc(Cl)c1O	i	90.8*	-5.0	·	-1.5	6.7
Cn1c2ccccc2c2cc(/C=C(\NC(=O)c3ccccc3)C(=O)O)ccc21	-12.4	85.7*	10.7	-6.0	-1.1	-17.4
O=S1(=O)N=C(Nc2ccc(N3CCOCC3)cc2)c2ccccc21	5.0	0.5	10.4	2.9	1.1	-4.7
COc1ccc(C(=O)CSc2nccn2C)cc1	3.3	98.6*	10.9	·	2.2	6.8
Cc1[nH][nH]c(=O)c1C(c1ccc(-c2ccc(F)cc2)o1)c1c(C)[nH][nH]c1=O	-104.4	20.0	3.4	-2.3	3.1	86.7
COc1nccnc1NS(=O)(=O)c1ccc(NC(=S)NC(=O)/C=C/c2ccccc2)cc1	-10.4	3.2	17.6	-9.4	-1.7	-7.7
COc1ccc(C(=O)NCc2nnc(SCC(=O)c3ccc(F)cc3)n2C)cc1OC	-4.9	93.7*	2.0	·	3.5	·
O=C1CCc2cc(NS(=O)(=O)c3ccc([N+](=O)[O-])cc3)cc3c2N1CCC3	1.5	·	6.1	·	-2.9	·
CCOc1ccc(CNc2nc3ccccc3n2CCN2CCOCC2)cc1	4.4	97.2*	9.8	-9.3	7.4	24.9
Cc1ccc2nc(-c3cccc(S(=O)(=O)N4CCCC4)c3)cn2c1	-0.5	9.5	-0.8	·	-1.4	9.8
CNc1ccc(-c2cccc(C#N)c2)cn1	·	·	·	·	1.1	·
CC1CCCN(CCOc2ccc3ccccc3c2Br)C1 (centres undefined)	13.6	-10.7	4.3	-7.2	-0.7	7.7
CC(=O)NCCCNS(=O)(=O)c1ccc(C)cc1	2.2	-3.4	-5.6	4.0	1.8	5.3
CC(=O)Nc1ccc(CN(C)c2c(C)nc3ccc(C(=O)N(C)Cc4ccccc4)cn23)cc1	·	·	·	·	0.1	·
Cc1ccc(N2CCN(c3ccc(C)cc3)C2c2ccncc2)cc1	4.9	39.8	13.2	-0.9	-3.0	2.6
Cc1c(NC(C)c2ccccc2O)c(=O)n(-c2ccccc2)n1C (centres undefined)	-16.3	54.4	15.0	-17.6	-3.9	17.1
CCN1/C(=C\C=C(C(C)=O)C(C)=O)Sc2ccccc21	-429.4	98.6*	-4.8	-11.2	-62.2	-5.0
Brc1ccc(CN2CCN(c3ccccc3)CC2)o1	-0.9	97.4*	·	·	-1.4	6.4
